Assay results published in ChEMBL document CHEMBL1156638, “Antibacterial cannabinoids from Cannabis sativa: a structure-activity study” (2008).
Converted amounts (≈) assume the structure as drawn.

Columns and labels:
Format in all cases: functional
Staphylococcus aureus [1] = assay: Antibacterial activity against […] Staphylococcus aureus SA1199B after 18 hrs
In short: (§1)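 Broth microdilution in Mueller-Hinton broth adjusted to 20 mg/L Ca2+ and 10 mg/L Mg2+. Overnight cultures diluted in 0.9% saline to 5 ×10^5 cfu against a MacFarland standard. Compounds serially diluted twofold, inoculum added, incubated 37 °C for 18 h. DMSO (3.125%) control included. MIC taken as lowest concentration with no visible growth, done in duplicate. MTT (5 mg/mL methanolic) used.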

Staphylococcus aureus [2] = assay: Antibacterial activity against tetracycline-resistant Staphylococcus aureus XU212 after 18 hrs; conditions: XU212, 18 h; in short: as §1
Staphylococcus aureus [3] = assay: Antibacterial activity against epidemic methicillin-resistant Staphylococcus aureus 15 after 18 hrs; in short: as §1
Staphylococcus aureus [4] = assay: Antibacterial activity against […] Staphylococcus aureus ATCC 25923 after 18 hrs; conditions: ATCC 25923, 18 h; in short: as §1
Staphylococcus aureus [5] = assay: Antibacterial activity against epidemic methicillin-resistant Staphylococcus aureus 16 after 18 hrs; in short: as §1
Staphylococcus aureus [6] = assay: Antibacterial activity against macrolide-resistant Staphylococcus aureus RN4220 after 18 hrs; conditions: RN4220, 18 h; in short: as §1

| SMILES | MIC (Staphylococcus aureus [1]) [µg/mL] | MIC (Staphylococcus aureus [2]) [µg/mL] | MIC (Staphylococcus aureus [3]) [µg/mL] | MIC (Staphylococcus aureus [4]) [µg/mL] | MIC (Staphylococcus aureus [5]) [µg/mL] | MIC (Staphylococcus aureus [6]) [µg/mL] |
| --- | --- | --- | --- | --- | --- | --- |
| C=C(C)C1CCC(C)=CC1c1c(CCCCC)cc(O)c([C@@H]2C=C(C)CC[C@H]2C(=C)C)c1O (some centres not stated) | > 128 | > 128 | > 128 | > 128 | > 128 | > 128 |
| CCCCCc1cc(O)c(C/C=C(\C)CCC=C(C)C)c(O)c1C(=O)O [CANNABIGEROLIC ACID] | 4 (≈ 11.1 µM) | 4 (≈ 11.1 µM) | 2 (≈ 5.55 µM) | 4 (≈ 11.1 µM) | 4 (≈ 11.1 µM) | 2 (≈ 5.55 µM) |
| CCCCCc1cc(OC(C)=O)c(C/C=C(\C)CCC=C(C)C)c(OC(C)=O)c1 | > 128 | > 128 | > 128 | > 128 | > 128 | > 128 |
| CCCCCc1cc(O)c(C/C=C(\C)CCC=C(C)C)c(O)c1C(=O)OCCc1ccccc1 | > 128 | > 128 | > 128 | > 128 | > 128 | > 128 |
| C=C(C)[C@@H]1CCC(C)=C[C@H]1c1c(O)cc(CCCCC)cc1O [CANNABIDIOL] | 1 (≈ 3.18 µM) | 1 (≈ 3.18 µM) | 1 (≈ 3.18 µM) | 0.5 (≈ 1.59 µM) | 1 (≈ 3.18 µM) | 1 (≈ 3.18 µM) |
| Cc1onc(-c2ccccc2)c1C(=O)N[C@@H]1C(=O)N2[C@@H]1SC(C)(C)[C@@H]2C(=O)O [OXACILLIN] | 0.25 (≈ 0.623 µM) | 128 (≈ 319 µM) | 32 (≈ 79.7 µM) | 0.125 (≈ 0.311 µM) | > 128 | 0.25 (≈ 0.623 µM) |
| CCCCCc1cc(O)c(C/C=C(\C)CCC=C(C)C)c(O)c1C(=O)OC | 64 (≈ 171 µM) | 64 (≈ 171 µM) | – | – | – | – |
| C=C(C)[C@@H]1CCC(C)=C[C@H]1c1c(O)cc(CCCCC)c(C(=O)O)c1O [CANNABIDIOLIC ACID] | 2 (≈ 5.58 µM) | 2 (≈ 5.58 µM) | 2 (≈ 5.58 µM) | 2 (≈ 5.58 µM) | 2 (≈ 5.58 µM) | 2 (≈ 5.58 µM) |
| Oc1cccc(O)c1 [RESORCINOL] | > 256 | > 256 | > 256 | > 256 | > 256 | > 256 |
| C=C(C)[C@@H]1CCC(C)=C[C@H]1c1c(O)cc(CCCCC)c(C(=O)OC)c1O | > 128 | > 128 | > 128 | > 128 | > 128 | > 128 |
| CCCCCc1cc(O)c2c(c1)OC(C)(C)[C@@H]1CCC(C)=C[C@@H]21 [DRONABINOL] | 2 (≈ 6.36 µM) | 1 (≈ 3.18 µM) | 2 (≈ 6.36 µM) | 1 (≈ 3.18 µM) | 0.5 (≈ 1.59 µM) | 1 (≈ 3.18 µM) |
| CCCCCc1cc(O)c(C/C=C(\C)CCC=C(C)C)c(O)c1 [CANNABIGEROL] | 1 (≈ 3.16 µM) | 1 (≈ 3.16 µM) | 2 (≈ 6.32 µM) | 1 (≈ 3.16 µM) | 1 (≈ 3.16 µM) | 1 (≈ 3.16 µM) |
| CCCCCc1cc(O)c2c(c1)OC(C)(C)c1ccc(C)cc1-2 [CANNABINOL] | 1 (≈ 3.22 µM) | 1 (≈ 3.22 µM) | 1 (≈ 3.22 µM) | 1 (≈ 3.22 µM) | – | 1 (≈ 3.22 µM) |
| CCCCCc1cc(O)c(C/C=C(\C)CCC(O)C(C)(C)O)c(O)c1 (configuration not stated) [CARMAGEROL] | 32 (≈ 91.3 µM) | 16 (≈ 45.6 µM) | 16 (≈ 45.6 µM) | 16 (≈ 45.6 µM) | 32 (≈ 91.3 µM) | 32 (≈ 91.3 µM) |
| C=C(C)[C@@H]1CCC(C)=C[C@H]1c1c(O)cc(CCCCC)cc1OC | > 128 | > 128 | > 128 | > 128 | > 128 | > 128 |
| CCCCCc1cc(O)c2c(c1)OC(C)(CCC=C(C)C)C=C2 (configuration not stated) [CANNABICHROMENE] | 2 (≈ 6.36 µM) | 1 (≈ 3.18 µM) | 2 (≈ 6.36 µM) | 2 (≈ 6.36 µM) | 2 (≈ 6.36 µM) | 2 (≈ 6.36 µM) |
| CCCCCc1cc(OC)c(C/C=C(\C)CCC=C(C)C)c(OC)c1 | > 128 | > 128 | > 128 | > 128 | > 128 | > 128 |
| CC[C@H]1OC(=O)[C@H](C)[C@@H](O[C@H]2C[C@@](C)(OC)[C@@H](O)[C@H](C)O2)[C@H](C)[C@@H](O[C@@H]2O[C@H](C)C[C@H](N(C)C)[C@H]2O)[C@](C)(O)C[C@@H](C)C(=O)[C@H](C)[C@@H](O)[C@]1(C)O [ERYTHROMYCIN] | 0.25 (≈ 0.341 µM) | > 128 | > 128 | 0.25 (≈ 0.341 µM) | > 128 | 64 (≈ 87.2 µM) |
| CCCCCc1cc(O)cc(O)c1C/C=C(\C)CCC=C(C)C | 2 (≈ 6.32 µM) | 0.5 (≈ 1.58 µM) | 2 (≈ 6.32 µM) | 1 (≈ 3.16 µM) | – | 1 (≈ 3.16 µM) |
| C=C(C)[C@@H]1CCC(C)=C[C@H]1c1c(OC)cc(CCCCC)cc1OC | > 128 | > 128 | > 128 | > 128 | > 128 | > 128 |
| C=C(C)[C@@H]1CCC(C)=C[C@H]1c1c(OC(C)=O)cc(CCCCC)cc1OC(C)=O | > 128 | > 128 | > 128 | > 128 | > 128 | > 128 |
| CCn1cc(C(=O)O)c(=O)c2cc(F)c(N3CCNCC3)cc21 [NORFLOXACIN] | 32 (≈ 100 µM) | 4 (≈ 12.5 µM) | 0.5 (≈ 1.57 µM) | 1 (≈ 3.13 µM) | 128 (≈ 401 µM) | 1 (≈ 3.13 µM) |
| CCCCCc1cc(O)c(C/C=C(\C)CCC=C(C)C)c(OC)c1 | > 128 | > 128 | > 128 | > 128 | > 128 | > 128 |
| C=C(C)[C@@H]1CCC(C)=C[C@H]1c1c(O)cc(O)cc1CCCCC | 1 (≈ 3.18 µM) | 1 (≈ 3.18 µM) | 1 (≈ 3.18 µM) | 1 (≈ 3.18 µM) | 1 (≈ 3.18 µM) | 1 (≈ 3.18 µM) |
| CN(C)[C@@H]1C(O)=C(C(N)=O)C(=O)[C@@]2(O)C(O)=C3C(=O)c4c(O)cccc4[C@@](C)(O)[C@H]3C[C@@H]12 [TETRACYCLINE] | 0.25 (≈ 0.563 µM) | 128 (≈ 288 µM) | 0.125 (≈ 0.281 µM) | 0.25 (≈ 0.563 µM) | 0.125 (≈ 0.281 µM) | 0.25 (≈ 0.563 µM) |
| CCCCCc1cc2c(c(O)c1C(=O)O)[C@@H]1C=C(C)CC[C@H]1C(C)(C)O2 [DELTA9-TETRAHYDROCANNABINOLIC ACID A] | 8 (≈ 22.3 µM) | 8 (≈ 22.3 µM) | 8 (≈ 22.3 µM) | 4 (≈ 11.2 µM) | 4 (≈ 11.2 µM) | 4 (≈ 11.2 µM) |
| CCCCCc1cc(O)cc(O)c1 [WHILE OLIVETOL] | 64 (≈ 355 µM) | 64 (≈ 355 µM) | 64 (≈ 355 µM) | 128 (≈ 710 µM) | 64 (≈ 355 µM) | 64 (≈ 355 µM) |
| C=C(C)[C@@H]1CCC(C)=C[C@H]1c1c(O)cc(CCCCC)c(C(=O)OCCc2ccccc2)c1O | > 128 | > 128 | > 128 | > 128 | > 128 | > 128 |
